Data taken from ChEMBL document CHEMBL1154362, “Lead optimization and structure-based design of potent and bioavailable deoxycytidine kinase inhibitors” (Bioorg Med Chem Lett, 2009).
pEC50, pIC50: −log10 of the molar value. Calls of active or inactive are those of the source. No cut-off for these calls is given here.

Tests used:
Deoxycytidine kinase [1] = target: T1, Deoxycytidine kinase (Homo sapiens, UniProt P27707); assay: Inhibition of human deoxycytidine kinase by lysate filter binding assay
Target sequence in this assay (P27707 whole entry): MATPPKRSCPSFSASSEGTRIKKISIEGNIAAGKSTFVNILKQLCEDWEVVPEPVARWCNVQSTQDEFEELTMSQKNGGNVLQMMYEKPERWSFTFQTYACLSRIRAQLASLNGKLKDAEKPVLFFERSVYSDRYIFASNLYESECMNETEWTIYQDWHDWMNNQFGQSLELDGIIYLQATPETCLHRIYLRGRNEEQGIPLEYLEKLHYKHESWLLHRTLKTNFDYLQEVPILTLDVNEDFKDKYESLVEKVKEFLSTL

[2] = Clearance in mouse at 1 mg/kg, iv; assay type: ADME, organism-based; parameters: dose 1 mg/kg, route intravenous; conditions: in vivo
Method in brief: (§1)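 Mouse PK: single doses of 10 mpk po and 1 mpk iv, with blood sampled to measure compound levels. Clearance and volume came from the iv dose. AUC to infinity, Cmax and other parameters came from the po dosing data.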

[3] = Half life in mouse at 10 mg/kg, po; assay type: ADME, organism-based; parameters: dose 10 mg/kg, route oral; conditions: in vivo; method in brief: as §1
[4] = Terminal volume of distribution in mouse at 1 mg/kg, iv; assay type: ADME, organism-based; parameters: dose 1 mg/kg, route intravenous; conditions: in vivo, read-out: Vz; method in brief: as §1
[5] = Cmax in mouse at 10 mg/kg, po; assay type: ADME, organism-based; parameters: dose 10 mg/kg, route oral; conditions: in vivo; method in brief: as §1
[6] = Bioavailability in mouse at 10 mg/kg, po; assay type: ADME, organism-based; conditions: in vivo; method in brief: as §1
[7] = Tmax in mouse at 10 mg/kg, po; assay type: ADME, organism-based; parameters: dose 10 mg/kg, route oral; conditions: in vivo; method in brief: as §1
[8] = AUC ((0 to infinity)) in mouse at 10 mg/kg, po; assay type: ADME, organism-based; parameters: time infinity, dose 10 mg/kg, route oral; conditions: plasma; method in brief: as §1
Deoxycytidine kinase [9] = target: Deoxycytidine kinase (Mus musculus, UniProt P43346); assay: Inhibition of deoxycytidine kinase in anti CD3 and anti CD28 -stimulated mouse T cells assessed as reduction in [3H]deoxycitidine incorporation; assay type: cell-based, T-cell
Deoxycytidine kinase [10] = target: T1, Deoxycytidine kinase; assay: Inhibition of deoxycytidine kinase in anti CD3 and anti CD28 -stimulated human T cells assessed as reduction in deoxythymidine incorporation; assay type: cell-based; conditions: T-cell
Target sequence in this assay (P27707 whole entry, looked up): as the sequence (P27707 whole entry) above

[11] = Stability in mouse liver microsomes; assay type: ADME, Microsome
Liver microsomes = assay: Stability in human liver microsomes; assay type: ADME, Microsome
Mus musculus [12] = assay: Inhibition of deoxycytidine kinase in anti CD3 -stimulated po dosed mouse assessed as reduction in [3H]deoxycytidine incorporation treated 1 day before, day 0 and day 1 after anti CD3 challenge measured on day 2; assay type: functional, organism-based
Method in brief: (§2)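 In vivo mouse dCK inhibition. Compound was given by oral gavage on day -1, day 0 and day 1. Anti-CD3 (0.5 µg/g body wt) was given ip on day 0, after the second dose. […] (100 µCi/animal) was given ip on day 1. Spleens were harvested on day 2 and dissociated into single-cell suspensions normalized to 30 mg/ml by spleen weight. Aliquots were filtered onto glass fibre and counted by liquid scintillation. n = 6-8 mice per group; controls were vehicle and no anti-CD3.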

Deoxycytidine kinase [13] = target: T1, Deoxycytidine kinase; assay: Inhibition of deoxycytidine kinase in anti CD3 and anti CD28 -stimulated human T cells assessed as reduction in [3H]deoxycitidine incorporation; assay type: cell-based, T-cell
Target sequence in this assay (P27707 whole entry): as above

[14] = target: Deoxycytidine kinase (Mus musculus) (UniProt P43346); assay: Inhibition of deoxycytidine kinase in anti CD3 and anti CD28 -stimulated mouse T cells assessed as reduction in deoxythymidine incorporation; assay type: cell-based; conditions: T-cell
Mus musculus [15] = assay: Inhibition of deoxycytidine kinase in anti CD3 -stimulated mouse assessed as reduction in [3H]deoxycytidine incorporation at 100 mg/kg, po treated 1 day before, day 0 and day 1 after anti CD3 challenge measured on day 2; assay type: functional, organism-based; parameters: dose 100 mg/kg; method in brief: as §2

Sequence of Deoxycytidine kinase (Mus musculus) (P43346 whole entry, looked up): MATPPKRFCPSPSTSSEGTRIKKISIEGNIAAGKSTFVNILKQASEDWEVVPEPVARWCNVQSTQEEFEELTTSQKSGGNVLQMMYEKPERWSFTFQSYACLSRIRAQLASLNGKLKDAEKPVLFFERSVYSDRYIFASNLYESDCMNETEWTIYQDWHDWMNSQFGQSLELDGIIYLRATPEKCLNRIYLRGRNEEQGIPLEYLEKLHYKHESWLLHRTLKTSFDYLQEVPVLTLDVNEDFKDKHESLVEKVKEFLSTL
Sequence of Deoxycytidine kinase (Mus musculus, UniProt P43346) (P43346 whole entry): as the sequence (P43346 whole entry, looked up) above

Row | Structure (SMILES) | pIC50 (Deoxycytidine kinase [1]) | clearance [2] [mL/min/kg] | half-life [3] [h] | Vd [4] [L/kg] | Cmax [5] [µM] | Tmax [7] [h] | AUC(0-inf) [8] [µM·h] | other results
1 | Nc1nc(=O)n([C@H]2CC[C@H](NC(=O)c3cccc(-c4cccc(Cl)c4)c3)C2)cc1F | 7.64 | – | – | – | – | – | – | –
2 | Nc1nc(=O)n([C@H]2CC[C@H](NS(=O)(=O)c3cccc(-c4cccc(Cl)c4)c3)C2)cc1F | 7.10 | – | – | – | – | – | – | –
3 | Nc1nc(=O)n([C@H]2CC[C@H](NS(=O)(=O)c3cccc(-c4ccccc4Cl)c3)C2)cc1F | 7.35 | – | – | – | – | – | – | –
4 | CS(=O)(=O)c1ccc(-c2cccc(S(=O)(=O)N[C@H]3CC[C@H](n4cc(F)c(N)nc4=O)C3)c2)cc1 | 7.20 | – | – | – | – | – | – | –
5 | Nc1nc(=O)n([C@H]2CC[C@H](NS(=O)(=O)c3ccccc3)C2)cc1F | 5.44 | – | – | – | – | – | – | –
6 | Nc1nc(=O)n([C@H]2CC[C@H](NS(=O)(=O)c3cccc(-c4ccccc4)c3)C2)cc1F | 6.92 | – | – | – | – | – | – | –
7 | Nc1nc(=O)n([C@H]2CC[C@H](NS(=O)(=O)c3ccc(-c4ccccc4)cc3)C2)cc1F | 6.46 | – | – | – | – | – | – | –
8 | COc1ccc(-c2cccc(C(=O)N[C@H]3CC[C@H](n4cc(F)c(N)nc4=O)C3)c2)cc1 | 7.52 | 18 | 1.6 | 1.3 | 3.4 | 0.3 | 3.8 | bioavailability [6]: 17%
9 | Nc1nc(=O)n([C@H]2CC[C@H](NS(=O)(=O)c3ccc(Br)cc3)C2)cc1F | 5.57 | – | – | – | – | – | – | –
10 | COc1ccc(-c2cccc(S(=O)(=O)N[C@H]3CC[C@H](n4cc(F)c(N)nc4=O)C3)c2)cc1 | 7.19 | 63 | 1.2 | 4.4 | 0.3 | 0.8 | 0.6 | bioavailability [6]: 9%
11 | Nc1nc(=O)n([C@H]2CC[C@H](NC(=O)c3cccc(-c4ccc(Cl)cc4)c3)C2)cc1F | 7.38 | 3 | 0.8 | 0.2 | 16.2 | 0.3 | 15.8 | bioavailability [6]: 12%
12 | Nc1nc(=O)n([C@H]2CC[C@H](NS(=O)(=O)c3ccc([N+](=O)[O-])cc3)C2)cc1F | 5.49 | – | – | – | – | – | – | –
13 | Nc1nc(=O)n([C@H]2CC[C@H](NS(=O)(=O)c3cccc(-c4ccc(Cl)cc4)c3)C2)cc1F | 7.29 | 140 | 2.1 | 16 | 1 | 2 | 5.2 | –
14 | Nc1nc(=O)n([C@H]2CC[C@H](NC(=O)c3cccc(-c4ccccc4)c3)C2)cc1F | 6.59 | – | – | – | – | – | – | –
15 | NC(=O)c1ccc(-c2cccc(S(=O)(=O)N[C@H]3CC[C@H](n4cc(F)c(N)nc4=O)C3)c2)cc1 | 7.05 | – | – | – | – | – | – | –
16 | Cc1cc(Cl)ccc1-c1cccc(S(=O)(=O)N[C@H]2CC[C@H](n3cc(F)c(N)nc3=O)C2)c1 | 7.68 | 23 | 1.6 | 3 | 1.5 | 0.3 | 2.3 | bioavailability [6]: 15%
17 | Nc1nc(=O)n([C@H]2CC[C@H](NS(=O)(=O)c3cccc(Br)c3)C2)cc1F | 5.72 | – | – | – | – | – | – | –
18 | Cc1ccc(-c2cccc(S(=O)(=O)N[C@H]3CC[C@H](n4cc(F)c(N)nc4=O)C3)c2)cc1 | 6.96 | – | – | – | – | – | – | –
19 | Nc1nc(=O)n([C@H]2CC[C@H](NS(=O)(=O)c3cccc(-c4ccc(Cl)cc4Cl)c3)C2)cc1F | 7.68 | – | – | – | – | – | – | –
20 | Cc1cc(Cl)ccc1-c1cccc(C(=O)N[C@H]2CC[C@H](n3cc(F)c(N)nc3=O)C2)c1 | 7.68 | 20 | 1.3 | 1.6 | 10.1 | 0.3 | 10.8 | bioavailability [6]: 58%
21 | N#Cc1ccc(-c2cccc(S(=O)(=O)N[C@H]3CC[C@H](n4cc(F)c(N)nc4=O)C3)c2)cc1 | 7.31 | – | – | – | – | – | – | –
22 | Nc1nc(=O)n([C@H]2CC[C@H](NC(=O)c3cc(-c4cc5ccccc5s4)ccn3)C2)cc1F | 8.77 | 7 | 1.5 | 0.8 | 7.4 | 0.6 | 22 | pEC50 (Deoxycytidine kinase [9]): 7.77; Activity (Deoxycytidine kinase [10]): inactive; Stability [11]: Stable; Stability (Liver microsomes): Stable; Activity (Mus musculus [12]): Dose-dependent effect; pEC50 (Deoxycytidine kinase [13]): 7.05; bioavailability [6]: 42%; Activity [14]: inactive; Activity (Mus musculus [15]): Active
23 | Nc1nc(=O)n([C@H]2CC[C@H](NS(=O)(=O)c3cccc(-c4ccc(C(=O)O)cc4)c3)C2)cc1F | 4.82 | – | – | – | – | – | – | –
